pEC50: −log10 of the molar value. In brackets after ≈: the same amount, converted by molar mass. Activity calls are given as the source filed them. The calls are words filed in the database; no cut-off is given here.
Assays:
Hepatitis B virus = assay: Antiviral activity against HBV infected in mouse AML12HBV10 cells assessed as reduction in viral replication incubated for 48 hrs and measured by [alpha-32P]UTP-labeled radio-probe based dot blot hybridization assay; type: functional, organism-based
Method in brief: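 The test used the stable HBV line AML12HBV10, derived from immortalized mouse hepatocytes (AML12). HBV replication was measured by dot blot hybridization and EC50 was determined.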

[1] = Cytotoxicity against mouse […] measured by MTT assay; type: toxicity, cell-based, AML12HBV10
Method in brief: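 Cytotoxicity was measured by MTT assay in the stable HBV line AML12HBV10, derived from immortalized mouse hepatocytes (AML12), and CC50 was determined.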

[2] = Metabolic stability in human liver microsomes assessed as half-life; type: ADME, Microsome; conditions: for t1/2: microsomes
[3] = Metabolic stability in mouse liver microsomes assessed as half-life; type: ADME, Microsome; conditions: for t1/2: microsomes
[4] = Apparent permeability across apical to basolateral membrane in human Caco-2 cells; type: ADME, cell-based
[5] = Apparent permeability across basolateral to apical membrane in human Caco-2 cells; type: ADME, cell-based
[6] = Efflux ratio for apparent permeability across basolateral to apical side to apical to basolateral side in human Caco2 cells; type: ADME, cell-based; conditions: Caco-2
HepDES19 [7] = assay: Antiviral activity against HBV infected in human HepDES19 cells assessed reduction of amounts of encapsidated pgRNA 5 uM […] by northern blot hybridization assay; type: functional, cell-based
Method in brief: (§1)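 In tet-inducible HepDES19 cells, pgRNA transcription was induced by tetracycline removal; tet-maintained cells were the negative control. Treatment with DMSO or compound at 2 or 5 μM began 24 h after tet removal and lasted 6 days. Encapsidated pgRNA was detected by Northern blot hybridization, with ribosomal RNA as loading control.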

HepDES19 [8] = assay: Antiviral activity against HBV infected in human HepDES19 cells assessed as reduction of capsid associated HBV DNA 5 uM measured by agarose gel electrophoresis-based particle gel assay; type: functional, cell-based
Method in brief: (§2)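 HepDES19 cells were kept with tetracycline to block pgRNA transcription (negative control) or without it to induce pgRNA transcription and HBV DNA replication. Compounds (1, 2 or 5 μM) or DMSO were added starting 24 h after tet removal and kept for 6 days.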

HepDES19 [9] = assay: Antiviral activity against HBV infected in human HepDES19 cells assessed reduction of amounts of encapsidated pgRNA 2 uM […] by northern blot hybridization assay; type: functional, cell-based; method in brief: as §1
HepDES19 [10] = assay: Antiviral activity against HBV infected in human HepDES19 cells assessed as reduction in levels of intracellular core protein 2 uM measured by Western blot assay; type: functional, cell-based
Method in brief: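 HepDES19 cells kept in tetracycline, then switched to tet-free medium to induce pgRNA transcription and HBV DNA replication; tet-maintained cells serve as negative control. Treatment with compound or DMSO started 24 h after tet removal and continued for 6 days. Intracellular core protein was detected by Western blot with an antibody against the C-terminal 14 residues of core, with β-actin as loading control.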

HepDES19 [11] = assay: Antiviral activity against HBV infected in human HepDES19 cells assessed as reduction of capsid associated HBV DNA 2 uM measured by agarose gel electrophoresis-based particle gel assay; type: functional, cell-based; method in brief: as §2
[12] = Solubility of the compound at pH 4; type: physicochemical; conditions: buffer
[13] = Solubility of the compound at pH 7; type: physicochemical; conditions: buffer
[14] = Plasma protein binding in mouse; type: ADME, cell-free
[15] = Plasma protein binding in human; type: ADME, cell-free
[16] = Half-life in mouse at 3 mg/kg, iv; type: ADME, organism-based; conditions: in vivo
[17] = AUClast in mouse at 3 mg/kg, iv; type: ADME, organism-based; set-up: time 0 - last, dose 3 mg/kg, route iv; conditions: in vivo
[18] = Observed volume of distribution at steady state in mouse at 3 mg/kg, iv; type: ADME, organism-based; conditions: in vivo, read-out: Vdss
[19] = Half-life in mouse at 10 mg/kg, po; type: ADME, organism-based; conditions: in vivo
[20] = Cmax in mouse at 10 mg/kg, po; type: ADME, organism-based; set-up: dose 10 mg/kg, route po; conditions: in vivo
[21] = AUClast in mouse at 10 mg/kg, po; type: ADME, organism-based; set-up: time 0 - last, dose 10 mg/kg, route po; conditions: in vivo
[22] = Oral bioavailability in mouse at 10 mg/kg; type: ADME, organism-based; conditions: in vivo
HepDES19 [23] = assay: Antiviral activity against HBV infected in human HepDES19 cells assessed as reduction of capsid associated HBV DNA 1 uM measured by agarose gel electrophoresis-based particle gel assay; type: functional, cell-based; method in brief: as §2
[24] = Hepatitis B virus, AML12HBV10, 48 h

Row | SMILES | pEC50 (Hepatitis B virus; [24]) | CC50 ([1]; aml12hbv10) | other results
1 | O=C1CCN(C(=O)Nc2ncc(F)c(Cl)n2)[C@@H]2CCCC[C@H]12 | < 5.00 | > 50 µM | –
2 | N#Cc1ccc(NC(=O)c2cccc3c2OCCO3)cc1Cl | 5.42 | > 50 µM | –
3 | CCC(C)NS(=O)(=O)c1cc2c(c(C(=O)Nc3ccc(F)c(Cl)c3)c1)OCCO2 (centres undefined) | 5.79 | > 33.3 µM | t1/2 [2]: 37.4 min; t1/2 [3]: 16.4 min
4 | N#Cc1cc(NC(=O)N2CCC(=O)[C@H]3CCCC[C@H]32)ccc1F | 6.07 | > 20 µM | –
5 | O=C(Nc1ccc(F)c(Cl)c1)c1cc(S(=O)(=O)N2CCC(O)CC2)cc2c1OCCO2 | 5.25 | > 50 µM | –
6 | Cc1cc(NC(=O)N2CCC(=O)[C@H]3CCCC[C@H]32)ccc1F | 6.42 | > 20 µM | –
7 | O=C1CCC(C(=O)Nc2ccc(F)c(Cl)c2)c2ccccc21 (centres undefined) | 5.78 | > 100 µM | t1/2 [3]: 5.8 min
8 | O=C(Nc1ccc(F)c(Cl)c1)c1cccc2c1OCCO2 | 6.70 | > 50 µM | t1/2 [2]: 1.7 min; t1/2 [3]: 6.6 min
9 | O=C(Nc1ccnc(Cl)c1)c1cccc2c1OCCO2 | 5.33 | > 100 µM | –
10 | O=C(Nc1ccc(F)c(Cl)c1)N1CCOc2cccnc21 | < 5.00 | 26.3 µM | –
11 | O=C1CCN(C(=O)Nc2ccc(F)c(Cl)c2)[C@H]2CCCC[C@@H]12 (relative stereo) | – | – | pEC50 (Hepatitis B virus; aml12hbv10): 6.15; half-life ([2]; liver microsomes): 56.8 min; half-life ([3]; liver microsomes): 32 min; CC50 ([1]; AML12HBV1 cells): > 100 µM; Papp A→B [4]: 14.7 ×10⁻⁶ cm/s; Papp B→A [5]: 7.8 ×10⁻⁶ cm/s; efflux ratio [6]: 0.5
12 | O=C(Nc1ccc(C(F)(F)F)c(Cl)c1)c1cccc2c1OCCO2 | 5.80 | > 50 µM | t1/2 [2]: 44.4 min; t1/2 [3]: 6.9 min
13 | O=C(Nc1ccc2ncsc2c1)c1cccc2c1OCCO2 | < 5.00 | > 50 µM | –
14 | O=C1CCN(C(=O)Nc2ccc(F)c(Cl)c2)C2CCCCC12 (stereo in doubt; 61) [listing 1 of 2 here] | – | – | Activity (HepDES19 [7]): Active; Activity (HepDES19 [8]): Active
15 | O=C(Nc1ccc(N2CCOCC2)c(Cl)c1)c1cccc2c1OCCO2 | < 5.00 | > 25 µM | –
16 | C[C@@H](NS(=O)(=O)c1ccc(F)c(C(=O)Nc2ccc(F)c(F)c2)c1)C1CC1 | – | – | Activity (HepDES19 [7]): Active
17 | O=C(NCc1ccc(F)cc1F)c1cccc2c1OCCO2 | 5.34 | > 20 µM | –
18 | O=C1CCN(C(=O)Nc2ccc(F)c(Cl)c2)C2CCCCC12 (stereo in doubt; 60) | – | – | pEC50 (Hepatitis B virus; aml12hbv10): 5.73; t1/2 [2]: 48 min; t1/2 [3]: 7 min
19 | O=C1CCN(C(=O)Nc2cc(F)c(F)c(F)c2)[C@@H]2CCCC[C@H]12 | 5.62 | > 100 µM | –
20 | O=C(Nc1ccc(F)c(Cl)c1)n1[nH]c(=O)c2ccccc21 | < 5.00 | > 100 µM | –
21 | COC(=O)C1=C(C)NC(c2ncc(F)cc2F)=N[C@H]1c1ccc(F)cc1Cl | – | – | Activity (HepDES19 [9]): Active; Activity (HepDES19 [10]): Active; Activity (HepDES19 [11]): Active
22 | O=C(Nc1cc(Cl)nc(Cl)c1)c1cccc2c1OCCO2 | 5.20 | > 33.3 µM | –
23 | O=C(Nc1ccc(F)c(Cl)c1)c1cccc2nccnc12 | 5.62 | > 12.5 µM | –
24 | O=C(Nc1ccc2c(c1)OCO2)c1cccc2c1OCCO2 | 5.38 | > 100 µM | –
25 | O=C1CCN(C(=O)Nc2ccc(F)c(Cl)c2)C(c2ccccc2)C1 (centres undefined) | 5.30 | > 100 µM | –
26 | O=C1CCN(C(=O)Nc2ccc(F)c(Cl)c2)C2CCCCC12 (stereo in doubt; 61) [listing 2 of 2 here] | – | – | pEC50 (Hepatitis B virus; aml12hbv10): 6.34; t1/2 [2]: 71 min; t1/2 [3]: 56 min; solubility [12]: 239 µM (≈ 77.6 µg/mL); solubility [13]: 253 µM (≈ 82.2 µg/mL); PPB [14]: 94%; PPB [15]: 90%; t1/2 [16]: 36 min; AUClast [17]: 1952 ng·h/mL; Vd [18]: 0.8 L/kg; t1/2 [19]: 42 min; Cmax [20]: 2727 ng/mL; AUClast [21]: 4516 ng·h/mL; F [22]: 69%
27 | O=C1COc2cccc(C(=O)Nc3ccc(F)c(Cl)c3)c2N1 | < 5.00 | > 50 µM | –
28 | O=C1CC2CC1CN2C(=O)Nc1ccc(F)c(Cl)c1 (centres undefined) | < 5.00 | > 100 µM | –

Row | SMILES | pEC50 (Hepatitis B virus; [24]) | CC50 ([1]; aml12hbv10) | other results
29 | O=C1CCN(C(=O)Nc2ccc(F)c(Cl)c2)c2ccc(Cl)cc21 | 5.32 | > 100 µM | –
30 | O=C1CCN(C(=O)Nc2cccc(Cl)c2)[C@@H]2CCCC[C@H]12 | 6.66 | > 20 µM | –
31 | C[C@@H](NS(=O)(=O)c1cc2c(c(C(=O)Nc3ccc(F)c(Cl)c3)c1)OCCO2)c1ccncc1 | 4.87 | – | –
32 | O=C(Nc1ccc(F)c(Cl)c1)C1CCCc2ccccc21 (centres undefined) | 5.03 | 25 µM | –
33 | O=C1CCCN(C(=O)Nc2ccc(F)c(Cl)c2)c2ccccc21 | < 5.00 | > 100 µM | –
34 | O=C1CCN(C(=O)Nc2ccc(F)c(C(F)(F)F)c2)[C@@H]2CCCC[C@H]12 | 6.01 | > 20 µM | –
35 | O=C1CCN(C(=O)Nc2ccc(F)c(Cl)c2)C(Cc2ccccc2)C1 (centres undefined) | 5.29 | > 20 µM | –
36 | O=C(Nc1cc(F)c(F)c(F)c1)c1cccc2c1OCCO2 | 6.55 | > 100 µM | –
37 | O=C(Nc1ccc(F)c(Cl)c1)c1cccc2ccoc12 | 6.14 | > 100 µM | t1/2 [2]: 61.2 min; t1/2 [3]: 6 min
38 | O=C1CC(c2ccccc2)N(C(=O)Nc2ccc(F)c(Cl)c2)c2ccccc21 (centres undefined) | 5.54 | > 50 µM | –
39 | O=C(Nc1ccc(O)c(Cl)c1)c1cccc2c1OCCO2 | 5.01 | > 100 µM | –
40 | O=C(Nc1ccc(F)c(Cl)c1)c1cccc2c1OC(F)(F)O2 | 6.96 | > 100 µM | t1/2 [2]: 16.4 min; t1/2 [3]: 11 min
41 | O=C1CCN(C(=O)Nc2ccnc(Cl)n2)[C@@H]2CCCC[C@H]12 | < 5.00 | > 100 µM | –
42 | O=C1CCN(C(=O)Nc2ccc(F)c(C(F)F)c2)[C@@H]2CCCC[C@H]12 | 6.59 | > 20 µM | t1/2 [2]: 69 min; t1/2 [3]: 35 min
43 | C=C1[C@H](CO)[C@@H](O)C[C@@H]1n1cnc2c(=O)[nH]c(N)nc21 | – | – | Activity (HepDES19 [23]): Active
44 | O=C(Nc1ccc(F)c(Cl)c1)c1cccc2c1OCCC2 | 6.12 | > 12.5 µM | –
45 | O=C(Nc1ccc(F)c(Cl)c1)N1CCOc2ccccc21 | 6.28 | > 100 µM | t1/2 [2]: 14.7 min; t1/2 [3]: < 4 min
46 | O=C1CCN(C(=O)Nc2ccc(F)c(Cl)c2)C2CCCCC12 (centres undefined) | – | – | pEC50 (Hepatitis B virus; aml12hbv10): 5.74; t1/2 [2]: 5 min; t1/2 [3]: 7.8 min
47 | CC1(C)Cc2cccc(C(=O)Nc3ccc(F)c(Cl)c3)c2O1 | 5.83 | > 50 µM | –
48 | O=C(Nc1ccc(F)c(Cl)c1)c1cccc2c1OCC2 | 5.66 | 4.6 µM | –
49 | O=C(CC1COCCO1)Nc1ccc(F)c(Cl)c1 (centres undefined) | 5.30 | > 100 µM | –
50 | O=C(NC1CC(F)(F)C1)c1cccc2c1OCCO2 | < 5.00 | > 100 µM | –
51 | O=C(Nc1ccc(F)c(Cl)c1)N1CCS(=O)(=O)c2ccccc21 | < 5.00 | > 100 µM | –
52 | O=C(Nc1ccc2c(c1)CCC2)c1cccc2c1OCCO2 | < 5.00 | > 50 µM | –
53 | O=C1CCN(C(=O)Nc2ccc(F)c(Cl)c2)c2ccccc21 | 5.88 | > 12.5 µM | t1/2 [2]: 47.2 min; t1/2 [3]: 10 min
54 | O=C1CC2CCC(C1)N2C(=O)Nc1ccc(F)c(Cl)c1 | < 5.00 | > 100 µM | –
55 | O=C(Nc1ccc(F)c(Cl)c1)c1cccc2cc[nH]c12 | 5.35 | > 33.3 µM | –
